# Laboratory results: ChEMBL document CHEMBL1148153, “New 3-O-acyl betulinic acids from Strychnos vanprukii Craib” (J Nat Prod, 2004)
# pEC50, pIC50: −log10 of the molar value.
# Columns and labels:
# [1] = Cytotoxicity against human HOG.R5 cells after 4 days; assay type: cell-based
# Outline: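 GFP-based HOG.R5 reporter cells in microtiter wells treated with compounds without virus, in parallel with HIV-1 IIIB-infected (2.5 ng/mL p24) cultures. After 4 days, viability judged by combined microscopic and fluorometric measurement. CC50 = concentration mediating 50% cytotoxicity.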
# [2] = Selectivity index, ratio of CC50 for human HOG.R5 cells to IC50 for HIV1 3B; assay type: functional
# Outline: (§1)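 GFP reporter HOG.R5 cells in microtiter wells infected with HIV-1 IIIB (2.5 ng/mL p24) with test agent present. Fluorescence read after 4 days. Selectivity index taken as CC50 in uninfected parallel HOG.R5 cultures divided by antiviral IC50.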
# [3] = Cytotoxicity against human CEM-SS cells after 6 days by MTS assay; assay type: cell-based
# Outline: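 CEM-SS cells split 1:2 the day before, then washed and resuspended at (2-3) × 10^4 cells/mL in RPMI 1640 with 10% heat-inactivated FBS, 4 mM L-glutamine, penicillin/streptomycin. Compounds diluted in complete medium, virus omitted (toxicity controls). 6 days at 37 °C, 5% CO2; MTS/PES added (final 317 µg/mL and 50 µM), 4 h further, A490/650. CC50 = 50% cytotoxic concentration.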
# [4] = test system: Human immunodeficiency virus 1; assay: Antiviral activity against HIV1 3B infected in human CEM-SS cells assessed as inhibition of virus-induced cytopathic effect at 2.7 uM after 6 days by MTS assay; assay type: functional; settings: Human immunodeficiency virus 1, 3B, 144 h
# Outline: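 CEM-SS cells split 1:2 the day before, then washed and resuspended at (2-3) × 10^4 cells/mL in RPMI 1640 with 10% heat-inactivated FBS, glutamine and antibiotics. Infected with HIV-1 IIIB (~2 ng p24/mL, MOI ~0.4) alongside test agent. Incubated 6 days at 37 °C, 5% CO2. MTS/PES added (final 317 µg/mL and 50 µM) for 4 h. Absorbance read at 490/650 nm and reported as % CPE reduction.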
# [5] = test system: Human immunodeficiency virus 1; assay: Antiviral activity against HIV1 3B infected in human HOG.R5 cells after 4 days; assay type: functional, organism-based; settings: Human immunodeficiency virus 1, 3B, HOG.R5, 96 h; outline: as §1
# HUVEC = assay: Cytotoxicity against HUVEC cells; assay type: functional; settings: Homo sapiens, read-out: ED50 (the source's name)
# Lu1 = assay: Cytotoxicity against human Lu1 cells; assay type: functional; settings: read-out: ED50 (the source's name)
# Col2 = assay: Cytotoxicity against human Col2 cells; assay type: functional; settings: read-out: ED50 (the source's name)
# KB = assay: Cytotoxicity against human KB cells; assay type: functional; settings: read-out: ED50 (the source's name)
# LNCaP = assay: Cytotoxicity against human LNCAP cells; assay type: functional; settings: read-out: ED50 (the source's name)
# SK-MEL-2 = assay: Cytotoxicity against human SK-MEL-2 cells; assay type: functional; settings: read-out: ED50 (the source's name)
# [6] = test system: Human immunodeficiency virus 1; assay: Antiviral activity against HIV1 3B infected in human CEM-SS cells assessed as inhibition of virus-induced cytopathic effect after 6 days by MTS assay; assay type: functional; settings: for pEC50: Human immunodeficiency virus 1, 3B, 144 h, read-out: ED50 (the source's name)
# Outline: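 CEM-SS cells split 1:2 the day before, then washed and resuspended at (2-3) × 10^4 cells/mL in RPMI 1640 with 10% heat-inactivated FBS, 4 mM L-glutamine, penicillin/streptomycin. Compounds diluted in complete medium. HIV-1 IIIB added at ~2 ng p24/mL (MOI ~0.4). Incubated 6 days at 37 °C, 5% CO2. MTS/PES added (final 317 µg/mL and 50 µM) for 4 h. Read at 490/650 nm as % CPE reduction; five-concentration dose-response.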
# [7] = Cytotoxicity against human HOG.R5 cells at 40 ug/ml after 4 days; assay type: cell-based; settings: 96 h
# Outline: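 HOG.R5 cultures run in parallel with the infection assay, given identical test-agent concentrations with virus omitted. After 4 days, viability monitored by microscopic and fluorometric measurement and CC50 derived.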
# CEM-SS = assay: Cytotoxicity against human CEM-SS cells at 40 ug/ml after 6 days by MTS assay; assay type: cell-based; settings: 144 h
# Outline: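 Run alongside the CPE assay as uninfected toxicity controls. CEM-SS cells at (2-3) × 10^4 cells/mL in RPMI 1640 with 10% heat-inactivated FBS and 4 mM L-glutamine, plus compound without virus. After 6 days at 37 °C, MTS/PES added (final 317 µg/mL and 50 µM) for 4 h. Absorbance at 490/650 nm gives % viability and CC50.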
# [8] = Selectivity index, ratio of CC50 for human CEM-SS cells to IC50 for HIV1 3B; assay type: functional
# Outline: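 CEM-SS cells at (2-3) × 10^4 cells/mL in RPMI 1640/10% FBS infected with HIV-1 IIIB (~2 ng p24/mL, MOI ~0.4) in presence of compounds. After 6 days at 37 °C, viability by MTS/PES reduction (4 h, A490/650). ED50 is 50% cytoprotection against viral CPE. SI = CC50 in uninfected parallel cells / ED50.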
smiles,measurement,setting,value
C[C@H]1[C@H](C)CC[C@]2(C(=O)O)CC[C@]3(C)C(=CC[C@@H]4[C@@]5(C)CC[C@H](O)C(C)(C)[C@@H]5CC[C@]43C)[C@H]12 [URSOLIC ACID],CC50 at 96 h,[1],15.4 µM
same,Ratio CC50/IC50,[2],1
same,CC50 at 144 h,[3],21.9 µM
same,inhibition at 2.7 µM,[4],22%
same,pIC50,[5],4.84
C=C(C)[C@@H]1CC[C@]2(C(=O)O)CC[C@]3(C)[C@H](CC[C@@H]4[C@@]5(C)CC[C@H](OC(=O)/C=C\c6ccc(O)c(OC)c6)C(C)(C)[C@@H]5CC[C@]43C)[C@@H]12,pEC50,HUVEC,5.21
same,CC50 at 96 h,[1],22.2 µM
same,Ratio CC50/IC50,[2],2
same,CC50 at 144 h,[3],< 1.6 µM
same,pEC50,Lu1,4.80
same,pEC50,Col2,5.13
same,pEC50,KB,5.27
same,pEC50,LNCaP,5.28
same,pEC50,SK-MEL-2,5.42
same,Activity,[6],Toxic
same,pIC50,[5],4.95
Cc1c(O)cccc1C(=O)N[C@@H](CSc1ccccc1)[C@H](O)CN1C[C@H]2CCCC[C@H]2C[C@H]1C(=O)NC(C)(C)C,Activity,[7],Non-toxic
same,Activity,CEM-SS,Non-toxic
same,pEC50,[6],7.52
same,pIC50,[5],7.05
C=C(C)[C@@H]1CC[C@]2(C(=O)O)CC[C@]3(C)[C@H](CC[C@@H]4[C@@]5(C)CC[C@H](OC(=O)/C=C\c6ccc(O)cc6)C(C)(C)[C@@H]5CC[C@]43C)[C@@H]12,pEC50,HUVEC,5.17
same,CC50 at 96 h,[1],15.9 µM
same,Ratio CC50/IC50,[2],2
same,CC50 at 144 h,[3],< 1.7 µM
same,pEC50,Lu1,4.96
same,pEC50,Col2,5.22
same,pEC50,KB,5.37
same,pEC50,LNCaP,5.49
same,pEC50,SK-MEL-2,5.42
same,Activity,[6],Toxic
same,pIC50,[5],5.10
Nc1ccn([C@@H]2CS[C@H](CO)O2)c(=O)n1 [LAMIVUDINE],Activity,[7],Non-toxic
same,Activity,CEM-SS,Non-toxic
same,pEC50,[6],6.44
C=C(C)[C@@H]1CC[C@]2(C(=O)O)CC[C@]3(C)[C@H](CC[C@@H]4[C@@]5(C)CC[C@H](OC(=O)/C=C/c6ccc(O)cc6)C(C)(C)[C@@H]5CC[C@]43C)[C@@H]12,pEC50,HUVEC,5.28
same,CC50 at 96 h,[1],14.3 µM
same,Ratio CC50/IC50,[2],3
same,CC50 at 144 h,[3],< 1.7 µM
same,pEC50,Lu1,4.92
same,pEC50,Col2,5.18
same,pEC50,KB,5.26
same,pEC50,LNCaP,5.24
same,pEC50,SK-MEL-2,5.38
same,Activity,[6],Toxic
same,pIC50,[5],5.25
C=C(C)[C@@H]1CC[C@]2(C(=O)O)CC[C@]3(C)[C@H](CC[C@@H]4[C@@]5(C)CC[C@H](OC(=O)/C=C/c6ccc(O)c(OC)c6)C(C)(C)[C@@H]5CC[C@]43C)[C@@H]12,pEC50,HUVEC,5.02
same,CC50 at 96 h,[1],13.4 µM
same,Ratio CC50/IC50,[2],3
same,CC50 at 144 h,[3],< 1.6 µM
same,pEC50,Lu1,5.07
same,pEC50,Col2,5.27
same,pEC50,KB,5.60
same,pEC50,LNCaP,5.49
same,pEC50,SK-MEL-2,5.42
same,Activity,[6],Toxic
same,pIC50,[5],5.29
CC(C)Nc1cccnc1N1CCN(C(=O)c2cc3cc(NS(C)(=O)=O)ccc3[nH]2)CC1.CS(=O)(=O)O [DELAVIRDINE MESYLATE],Activity,[7],Non-toxic
same,Activity,CEM-SS,Non-toxic
same,pEC50,[6],7.22
same,pIC50,[5],7.70
C=C(C)[C@@H]1CC[C@]2(C(=O)O)CC[C@]3(C)[C@H](CC[C@@H]4[C@@]5(C)CC[C@H](O)C(C)(C)[C@@H]5CC[C@]43C)[C@@H]12 [BETULINIC ACID],pEC50,HUVEC,4.54
same,CC50 at 96 h,[1],16.7 µM
same,Ratio CC50/IC50,[2],5
same,CC50 at 144 h,[3],5.9 µM
same,pEC50,Lu1,4.39
same,pEC50,Col2,4.36
same,pEC50,KB,4.45
same,pEC50,LNCaP,4.56
same,pEC50,SK-MEL-2,5.89
same,pEC50,[6],5.70
same,Ratio CC50/IC50,[8],3
same,pIC50,[5],5.51
CCCc1cc(=O)oc2c3c(c4c(c12)OC(C)(C)C=C4)O[C@H](C)[C@@H](C)[C@@H]3O [CALANOLIDE A],Activity,[7],Non-toxic
same,Activity,CEM-SS,Non-toxic
same,pEC50,[6],6.51
same,pIC50,[5],7.15
